Measurements reported in ChEMBL document CHEMBL2029337, “Synthesis and antimicrobial activities of structurally novel S,S'-bis(heterosubstituted) disulfides” (Bioorg Med Chem Lett, 2012).
Converted amounts (≈) assume the structure as drawn. The source made the active and inactive calls. No cut-off for these calls is given here.

Legend:
Staphylococcus aureus [1] = assay: Antibacterial activity against methicillin-resistant Staphylococcus aureus ATCC 43300 assessed as growth inhibition at 10 ug after 24 hrs by agar-diffusion assay in presence of valine; format: functional, organism-based
Summary of the method: (§1)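 Kirby-Bauer well diffusion on an MRSA lawn (0.5 McFarland suspension swabbed onto tryptic soy agar). Four test agents sat in wells equidistant from a centre well holding 1 mg of additive in DMSO; a DMSO-only centre well served as vehicle control. After overnight incubation at 37 °C, the inhibition zones were examined for size or shape change.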

Staphylococcus aureus [2] = assay: Antibacterial activity against methicillin-resistant Staphylococcus aureus ATCC 43300 assessed as growth inhibition at 10 ug after 24 hrs by agar-diffusion assay in presence of CoA; format: functional, organism-based; summary of the method: as §1
Staphylococcus aureus [3] = assay: Antibacterial activity against methicillin-resistant Staphylococcus aureus ATCC 43300 assessed as growth inhibition at 10 ug after 24 hrs by agar-diffusion assay in presence of glycine; format: functional, organism-based; summary of the method: as §1
Staphylococcus aureus [4] = assay: Antibacterial activity against methicillin-resistant Staphylococcus aureus ATCC 43300 assessed as growth inhibition at 10 ug after 24 hrs by agar-diffusion assay in presence of lysine; format: functional, organism-based; summary of the method: as §1
Staphylococcus aureus [5] = assay: Antibacterial activity against methicillin-resistant Staphylococcus aureus ATCC 43300 assessed as growth inhibition at 10 ug after 24 hrs by agar-diffusion assay in presence of GSH; format: functional, organism-based; summary of the method: as §1
Staphylococcus aureus [6] = assay: Antibacterial activity against methicillin-resistant Staphylococcus aureus ATCC 43300 assessed as growth inhibition at 10 ug after 24 hrs by agar-diffusion assay in presence of iPrSSiPr; format: functional, organism-based; summary of the method: as §1
Staphylococcus aureus [7] = assay: Antibacterial activity against methicillin-resistant Staphylococcus aureus ATCC 43300 assessed as growth inhibition at 10 ug after 24 hrs by agar-diffusion assay in presence of cystine; format: functional, organism-based
Staphylococcus aureus [8] = assay: Antibacterial activity against methicillin-resistant Staphylococcus aureus ATCC 43300 assessed as growth inhibition at 10 ug after 24 hrs by agar-diffusion assay in presence of PPh3; format: functional, organism-based; summary of the method: as §1
[9] = Antibacterial activity against Francisella tularensis subspecies holarctica LVS after 48 hrs by broth dilution method; format: functional, Francisella tularensis subsp. holarctica LVS
Staphylococcus aureus [10] = assay: Antibacterial activity against methicillin-resistant Staphylococcus aureus ATCC 43300 […] by agar dilution method; format: functional
Escherichia coli = assay: Antibacterial activity against Escherichia coli K-12 […] by agar dilution method; format: functional, organism-based
Staphylococcus aureus [11] = assay: Antibacterial activity against methicillin-susceptible Staphylococcus aureus ATCC 25923 […] by agar dilution method; format: functional
Bartonella sp. = assay: Antibacterial activity against Bartonella ssp. […] by agar dilution method; format: functional
Staphylococcus aureus [12] = assay: Antibacterial activity against methicillin-resistant Staphylococcus aureus ATCC 43300 assessed as growth inhibition at 20 ug after 24 hrs by agar-diffusion assay in presence of valine; format: functional, organism-based; summary of the method: as §1
Staphylococcus aureus [13] = assay: Antibacterial activity against methicillin-resistant Staphylococcus aureus ATCC 43300 assessed as growth inhibition at 20 ug after 24 hrs by agar-diffusion assay in presence of PPh3; format: functional, organism-based; summary of the method: as §1
Staphylococcus aureus [14] = assay: Antibacterial activity against methicillin-resistant Staphylococcus aureus ATCC 43300 assessed as growth inhibition at 20 ug after 24 hrs by agar-diffusion assay in presence of glycine; format: functional, organism-based; summary of the method: as §1
Staphylococcus aureus [15] = assay: Antibacterial activity against methicillin-resistant Staphylococcus aureus ATCC 43300 assessed as growth inhibition at 20 ug after 24 hrs by agar-diffusion assay in presence of iPrSSiPr; format: functional, organism-based; summary of the method: as §1
Staphylococcus aureus [16] = assay: Antibacterial activity against methicillin-resistant Staphylococcus aureus ATCC 43300 assessed as growth inhibition at 20 ug after 24 hrs by agar-diffusion assay in presence of cystine; format: functional, organism-based
Staphylococcus aureus [17] = assay: Antibacterial activity against methicillin-resistant Staphylococcus aureus ATCC 43300 assessed as growth inhibition at 20 ug after 24 hrs by agar-diffusion assay in presence of CoA; format: functional, organism-based; summary of the method: as §1
Staphylococcus aureus [18] = assay: Antibacterial activity against methicillin-resistant Staphylococcus aureus ATCC 43300 assessed as growth inhibition at 20 ug after 24 hrs by agar-diffusion assay in presence of lysine; format: functional, organism-based; summary of the method: as §1
Staphylococcus aureus [19] = assay: Antibacterial activity against methicillin-resistant Staphylococcus aureus ATCC 43300 assessed as growth inhibition at 20 ug after 24 hrs by agar-diffusion assay in presence of GSH; format: functional, organism-based; summary of the method: as §1

Compound | MIC [9] | MIC (Staphylococcus aureus [10]) | Activity (Escherichia coli) | MIC (Staphylococcus aureus [11]) | Activity (Bartonella sp.) | other results
CC(C)SSc1ccc([N+](=O)[O-])cc1 |  |  |  |  |  | growth inhibition (GI) (Staphylococcus aureus [1]): Active; growth inhibition (GI) (Staphylococcus aureus [2]): inactive; growth inhibition (GI) (Staphylococcus aureus [3]): Active; growth inhibition (GI) (Staphylococcus aureus [4]): Active; growth inhibition (GI) (Staphylococcus aureus [5]): inactive; growth inhibition (GI) (Staphylococcus aureus [6]): Active; growth inhibition (GI) (Staphylococcus aureus [7]): inactive; growth inhibition (GI) (Staphylococcus aureus [8]): Active
O=C(O)c1cn(C2CC2)c2cc(N3CCNCC3)c(F)cc2c1=O [CIPROFLOXACIN] | 0.125 µg/mL (≈ 0.377 µM) |  |  |  |  | 
CC(C)[C@@H]1CC[C@@H](C)C[C@H]1OSSO[C@@H]1C[C@H](C)CC[C@H]1C(C)C | 4 µg/mL (≈ 10.7 µM) | 16 µg/mL (≈ 42.7 µM) | inactive | 8 µg/mL (≈ 21.4 µM) | inactive | 
c1ccc(OSSOc2ccccc2)cc1 | 1 µg/mL (≈ 3.99 µM) | 2 µg/mL (≈ 7.99 µM) | inactive | 2 µg/mL (≈ 7.99 µM) | inactive | 
CC(C)NSSNC(C)C | 2 µg/mL (≈ 11.1 µM) | 32 µg/mL (≈ 177 µM) | inactive | 32 µg/mL (≈ 177 µM) | inactive | 
CCCOSSOCCC | 16 µg/mL (≈ 87.8 µM) | 32 µg/mL (≈ 176 µM) | inactive | 32 µg/mL (≈ 176 µM) | inactive | 
CCCSSSSCCC | 1 µg/mL (≈ 4.66 µM) | 32 µg/mL (≈ 149 µM) | inactive | 32 µg/mL (≈ 149 µM) | inactive | 
C[C@H](c1ccccc1)N(Cc1ccccc1)SSN(Cc1ccccc1)[C@H](C)c1ccccc1 | 16 µg/mL (≈ 33 µM) | 64 µg/mL (≈ 132 µM) | inactive | 16 µg/mL (≈ 33 µM) | inactive | 
CC(C)[C@H]1CC[C@H](C)C[C@@H]1OSSO[C@H]1C[C@@H](C)CC[C@@H]1C(C)C | 4 µg/mL (≈ 10.7 µM) | 8 µg/mL (≈ 21.4 µM) | inactive | 8 µg/mL (≈ 21.4 µM) | inactive | 
CC(C)CN(CC(C)C)SSN(CC(C)C)CC(C)C | 1 µg/mL (≈ 3.12 µM) | 16 µg/mL (≈ 49.9 µM) | inactive | 16 µg/mL (≈ 49.9 µM) | inactive | 
CCCCOSSOCCCC | 4 µg/mL (≈ 19 µM) | 8 µg/mL (≈ 38 µM) | inactive | 0.25 µg/mL (≈ 1.19 µM) | inactive | 
CCN(CC)SSN(CC)CC | 16 µg/mL (≈ 76.8 µM) | 2 µg/mL (≈ 9.6 µM) | inactive | 2 µg/mL (≈ 9.6 µM) | inactive | 
C=CC(=O)O[C@H]1C(=O)N(SC)[C@H]1c1ccccc1Cl |  |  |  |  |  | growth inhibition (GI) (Staphylococcus aureus [12]): Active; growth inhibition (GI) (Staphylococcus aureus [13]): Active; growth inhibition (GI) (Staphylococcus aureus [14]): Active; growth inhibition (GI) (Staphylococcus aureus [15]): Active; growth inhibition (GI) (Staphylococcus aureus [16]): inactive; growth inhibition (GI) (Staphylococcus aureus [17]): inactive; growth inhibition (GI) (Staphylococcus aureus [18]): Active; growth inhibition (GI) (Staphylococcus aureus [19]): inactive
CN(C)SSN(C)C | 8 µg/mL (≈ 52.5 µM) | 0.5 µg/mL (≈ 3.28 µM) | inactive | 0.25 µg/mL (≈ 1.64 µM) | inactive | 
CCC(C)SSSSC(C)CC (configuration not stated) | 16 µg/mL (≈ 66 µM) | 64 µg/mL (≈ 264 µM) | inactive | 32 µg/mL (≈ 132 µM) | inactive | 
CC(COSSOCC(C)c1ccccc1)c1ccccc1 (racemic) | 8 µg/mL (≈ 23.9 µM) | 16 µg/mL (≈ 47.8 µM) | inactive | 16 µg/mL (≈ 47.8 µM) | inactive | 

Compound | MIC [9] | MIC (Staphylococcus aureus [10]) | Activity (Escherichia coli) | MIC (Staphylococcus aureus [11]) | Activity (Bartonella sp.) | other results
CCCCNSSNCCCC | 4 µg/mL (≈ 19.2 µM) | 32 µg/mL (≈ 154 µM) | inactive | 8 µg/mL (≈ 38.4 µM) | inactive | 
CC[C@@H](C)OSSO[C@H](C)CC | 16 µg/mL (≈ 76.1 µM) | 32 µg/mL (≈ 152 µM) | inactive | 16 µg/mL (≈ 76.1 µM) | inactive | 
CCCCSSSSCCCC | 4 µg/mL (≈ 16.5 µM) | 32 µg/mL (≈ 132 µM) | inactive | 64 µg/mL (≈ 264 µM) | inactive | 
CC[C@H](C)OSSO[C@@H](C)CC | 16 µg/mL (≈ 76.1 µM) | 32 µg/mL (≈ 152 µM) | inactive | 16 µg/mL (≈ 76.1 µM) | inactive | 
CC(C)N(SSN(C(C)C)C(C)C)C(C)C | 32 µg/mL (≈ 121 µM) | 1 µg/mL (≈ 3.78 µM) | inactive | 2 µg/mL (≈ 7.56 µM) | inactive | 
CC1(C)S[C@@H]2[C@H](NC(=O)Cc3ccccc3)C(=O)N2[C@H]1C(=O)O [PENICILLIN G] |  | 64 µg/mL (≈ 191 µM) |  | 0.25 µg/mL (≈ 0.748 µM) |  | growth inhibition (GI) (Staphylococcus aureus [1]): Active; growth inhibition (GI) (Staphylococcus aureus [2]): Active; growth inhibition (GI) (Staphylococcus aureus [3]): Active; growth inhibition (GI) (Staphylococcus aureus [4]): Active; growth inhibition (GI) (Staphylococcus aureus [5]): Active; growth inhibition (GI) (Staphylococcus aureus [6]): Active; growth inhibition (GI) (Staphylococcus aureus [7]): Active; growth inhibition (GI) (Staphylococcus aureus [8]): Active
C[C@@H](c1ccccc1)N(Cc1ccccc1)SSN(Cc1ccccc1)[C@@H](C)c1ccccc1 | 16 µg/mL (≈ 33 µM) | 64 µg/mL (≈ 132 µM) | inactive | 16 µg/mL (≈ 33 µM) | inactive | 
c1ccc(SSSSc2ccccc2)cc1 | 2 µg/mL (≈ 7.08 µM) | 8 µg/mL (≈ 28.3 µM) | inactive | 8 µg/mL (≈ 28.3 µM) | inactive | 
CCC(C)NSSNC(C)CC (configuration not stated) | 8 µg/mL (≈ 38.4 µM) | 16 µg/mL (≈ 76.8 µM) | inactive | 16 µg/mL (≈ 76.8 µM) | inactive | 
CCCNSSNCCC | 16 µg/mL (≈ 88.7 µM) | 4 µg/mL (≈ 22.2 µM) | inactive | 8 µg/mL (≈ 44.4 µM) | inactive | 
CC(C)SSSSC(C)C | 8 µg/mL (≈ 37.3 µM) | 32 µg/mL (≈ 149 µM) | inactive | 32 µg/mL (≈ 149 µM) | inactive | 
CC1CCC(C(C)C)C(OSSOC2CC(C)CCC2C(C)C)C1 (racemic) | 4 µg/mL (≈ 10.7 µM) | 16 µg/mL (≈ 42.7 µM) | inactive | 8 µg/mL (≈ 21.4 µM) | inactive | 
CCC(C)OSSOC(C)CC (configuration not stated) | 16 µg/mL (≈ 76.1 µM) | 8 µg/mL (≈ 38 µM) | inactive | 16 µg/mL (≈ 76.1 µM) | inactive | 
C=CCN(CC=C)SSN(CC=C)CC=C | 16 µg/mL (≈ 62.4 µM) | 0.5 µg/mL (≈ 1.95 µM) | inactive | 1 µg/mL (≈ 3.9 µM) | inactive | 
c1ccc(NSSNc2ccccc2)cc1 | 0.5 µg/mL (≈ 2.01 µM) | 4 µg/mL (≈ 16.1 µM) | inactive | 4 µg/mL (≈ 16.1 µM) | inactive | 
